Experimental data as given in ChEMBL document CHEMBL3045883, “Antifungal effects of different organic extracts from Melia azedarach L. on phytopathogenic fungi and their isolated active components” (J Agric Food Chem, 2003).
Converted amounts (≈) assume the structure as drawn.

Columns and labels:
Fusarium verticillioides [1] = test: Antifungal activity against Fusarium verticillioides assessed as growth inhibition after 48 hr by inverted light microscopic analysis; type: functional, organism-based
Method in brief: (§1)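 Broth microdilution: F. verticillioides conidia, 4 days old, from a monosporic culture, in glucose-mineral salts medium at 1 × 10^5 conidia/mL. Pure compounds in DMSO added to wells in duplicate ([…]; final DMSO 2–4%). Controls were spore wells with or without DMSO. Percent growth (0–100) scored visually by inverted light microscope, always by the same operator. IC50 derived by Probit analysis.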

Fusarium verticillioides [2] = test: Antifungal activity against Fusarium verticillioides assessed as growth inhibition at 0.8 mg/mL after 48 hr by inverted light microscopic analysis; type: functional; details: read-out: GI; method in brief: as §1
Fusarium verticillioides [3] = test: Antifungal activity against Fusarium verticillioides assessed as growth inhibition at 0.6 mg/mL after 48 hr by inverted light microscopic analysis; type: functional; details: read-out: GI; method in brief: as §1
Fusarium verticillioides [4] = test: Fungistatic activity against Fusarium verticillioides after 48 hr by broth microdilution method; type: functional; method in brief: as §1
Fusarium verticillioides [5] = test: Antifungal activity against Fusarium verticillioides assessed as growth inhibition at 0.2 mg/mL after 48 hr by inverted light microscopic analysis; type: functional; details: read-out: GI; method in brief: as §1
Fusarium verticillioides [6] = test: Antifungal activity against Fusarium verticillioides assessed as growth inhibition at 0.4 mg/mL after 48 hr by inverted light microscopic analysis; type: functional; details: read-out: GI; method in brief: as §1

MIC (Fusarium verticillioides [4]) [µg/mL] | SMILES | IC50 (Fusarium verticillioides [1]) [µg/mL] | growth inhibition (GI) (Fusarium verticillioides [1]) | inhibition of growth at 800 µg/mL (Fusarium verticillioides [2]) [%] | inhibition of growth at 600 µg/mL (Fusarium verticillioides [3]) [%] | inhibition of growth at 200 µg/mL (Fusarium verticillioides [5]) [%] | inhibition of growth at 400 µg/mL (Fusarium verticillioides [6]) [%]
1000 (≈ 2790 µM) | COc1cc(C2OCC3C(c4ccc(O)c(OC)c4)OCC23)ccc1O (racemic) [(+/-)-PINORESINOL] | 760 (≈ 2120 µM) | Dose-dependent effect | 40 | 20 |  | 
400 (≈ 2240 µM) | COc1cc(/C=C/C=O)ccc1O [CONIFERYL ALDEHYDE] | 240 (≈ 1350 µM) | Dose-dependent effect |  |  | 20 | 
600 (≈ 3940 µM) | COc1cc(C=O)ccc1O [VANILLIN] | 300 (≈ 1970 µM) | Dose-dependent effect |  |  | 20 | 65
